Only some compounds are listed: those with a hit (about 1.8% of all), similar ones and a draw of the others.
Gli-Sufu block = blocks Gli-Sufu signaling in a luciferase reporter; Sufu-KO-LIGHT fibroblasts, Gli luciferase reporter luminescence; inhibition, % at 5 µM; 0.74% of 340,000 active; AID 588413;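 active = inhibition above about 55%, limit read from the data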;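 note: 0% = DMSO-treated cells and 100% = wells with medium but no cells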
NR2E3 ag-1 = activates human photoreceptor nuclear receptor NR2E3. Q9Y5X4. GST-NR2E3/biotin-RetCOR TR-FRET, 1536-well. inhibition of corepressor binding, % at 4.78 µM. 0.12% of 320,000 active;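 active = percent inhibition above the cutoff of mean plus 3 SD of all tested compounds, set per screening campaign, cut at about 20% in these data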;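 note: 0% = DMSO wells and 100% = biotin wells as full block of FRET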
Target sequence (Q9Y5X4 whole entry, looked up): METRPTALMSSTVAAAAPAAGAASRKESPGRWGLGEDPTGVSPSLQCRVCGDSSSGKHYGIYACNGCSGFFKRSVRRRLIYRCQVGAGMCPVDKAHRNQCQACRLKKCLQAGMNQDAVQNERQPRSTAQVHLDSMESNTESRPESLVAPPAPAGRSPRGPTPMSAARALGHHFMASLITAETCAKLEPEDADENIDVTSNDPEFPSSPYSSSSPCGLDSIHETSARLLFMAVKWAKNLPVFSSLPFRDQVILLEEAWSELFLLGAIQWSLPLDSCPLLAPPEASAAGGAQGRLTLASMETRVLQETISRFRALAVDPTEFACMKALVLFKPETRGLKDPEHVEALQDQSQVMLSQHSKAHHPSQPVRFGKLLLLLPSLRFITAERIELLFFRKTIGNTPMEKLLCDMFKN
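Material – GST-tagged NR2E3 plus biotinylated RetCOR corepressor · Quantity – NR2E3 fusion 1.35 nM · Times – 5 h incubation at 4 °C · Medium – pH 7.5 Tris-based buffer · Technique – TR-FRET, Eu(K)-anti-GST donor, streptavidin-D2 acceptor, ex 340, em 617/671 nm · Benchmarks – high control biotin, low control 0.6% DMSO · Format – 1536-well plates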
NR2E3 ag-2 = human photoreceptor-specific nuclear receptor agonism; CHO-S Gal4-NCOR/VP16-NR2E3 two-hybrid, luciferase; 0.35% of 360,000 active; AID 602229; Q9Y5X4; inhibition of corepressor binding, % at 3.98 µM;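 active = inhibition above the mean of all tested compounds plus 3 SD, cut at about 70% in these data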;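 note: 0% = DMSO with NR2E3 transfected cells and 100% = cells lacking NR2E3 construct; higher means lower luciferase signal from less NR2E3 corepressor binding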
Jurkat NFkB inh = lowers PMA/ionomycin-induced NF-kB signal in Jurkat cells | PMA/ionomycin-induced NF-kB luciferase reporter, luminescence | inhibition, % at 4 µM | 0.53% of 330,000 active | AID 435003; in the data active = inhibition above about 50%
697 NFkB inh = lowers PMA/ionomycin-induced NF-kB signal in 697 B cells; 697 B-cell NF-kB luciferase reporter, 16 h; inhibition, % at 4 µM; 0.33% of 330,000 active; in the data active = inhibition above about 35%
GalR3 antag = antagonists of human GalR3; O60755; HEK293 GalR3-CNG cAMP membrane potential fluorescence; galR3 body fused to GalR1 C-terminus; inhibition, % at 3 µM; 0.44% of 360,000 active; AID 651719;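 active = inhibition above the screen-wide average plus 3 SD, cut at about 13% in these data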;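 note: forskolin and galanin both at EC90 stimulate the cells; cAMP rise reported by CNG channel membrane potential dye signal; 0% = forskolin plus galanin with DMSO and 100% = forskolin alone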
Target sequence (O60755 1-299 limits assumed): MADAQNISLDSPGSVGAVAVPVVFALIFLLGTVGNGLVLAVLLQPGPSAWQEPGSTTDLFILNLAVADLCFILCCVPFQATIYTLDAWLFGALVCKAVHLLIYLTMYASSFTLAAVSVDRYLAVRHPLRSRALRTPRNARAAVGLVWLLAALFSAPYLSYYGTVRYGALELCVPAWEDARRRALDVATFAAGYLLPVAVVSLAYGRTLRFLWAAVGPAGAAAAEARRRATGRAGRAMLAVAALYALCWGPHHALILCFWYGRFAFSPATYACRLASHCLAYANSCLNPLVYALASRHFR
Gli antag conf = Gli-SUFU antagonism confirmation, single concentration; shares compounds with Gli-Sufu block; Sufu-KO-LIGHT cells, Gli luciferase reporter, luminescence; inhibition, % at 5 µM; 40% of 2,500 active;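 active = mean inhibition at 5 µM reaching about 45%, limit read from the data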;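 note: plate controls were DMSO-treated cells for no effect and wells lacking cells for full effect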
SufuKO cytotox = cytotoxicity counter-screen for Gli-SUFU antagonists; shares compounds with Gli-Sufu block; Sufu-KO-LIGHT cells cytotoxicity, ATP luminescence; cytotoxicity, % at 5 µM; 32% of 2,500 active;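 active = mean cytotoxicity at 5 µM above about 25%, limit read from the data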;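 note: cells exposed to compound overnight for roughly 16 to 18 hours; plate controls were DMSO wells with cells for no effect and medium without cells for full effect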
Wnt3a cs = inhibits Wnt3a reporter, counter-screen for Gli-SUFU antagonists; shares compounds with Gli-Sufu block; Wnt-LIGHT cells, Wnt3a-driven luciferase reporter, luminescence; AID 651995; 20% of 2,500 active; inhibition, % at 6.25 µM;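 active = mean inhibition above about 25%, limit read from the data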
Starred values were filed as active, the others as inactive; nt = no result shown.

SMILES | Gli-Sufu block | NR2E3 ag-1 | NR2E3 ag-2 | Jurkat NFkB inh | 697 NFkB inh | GalR3 antag | Gli antag conf | SufuKO cytotox | Wnt3a cs
COc1ccc(OC)c(S(=O)(=O)N2CCN(c3ccccn3)CC2)c1 | 2.1 | -0.6 | -14.6 | -21.8 | -5.6 | -1.5 | nt | nt | nt
CCCCOc1ccc(N2C(N)=NC(N)=NC23CCCCC3)cc1 | 59.1* | -2.6 | 1.5 | 18.2 | -3.2 | -10.5 | 48.4* | 13.5 | -6.8
N=c1ccn(Cc2ccc(Cl)cc2Cl)cc1 | 27.9 | -3.3 | -6.5 | 46.9 | 34.8 | -2.1 | nt | nt | nt
CCCCC(=NCCc1c(C)[nH]c2ccccc12)C1=C(O)CC(c2ccccc2)CC1=O (stereo not drawn) | 23.7 | 0.3 | -12.2 | 44.7 | -14.7 | -3.4 | nt | nt | nt
COC(=O)N1C[C@H](Oc2cccc3ccccc23)[C@H]2C[C@@H]1c1ccccc1O2 | nt | nt | nt | nt | nt | -6.9 | nt | nt | nt
COC(=O)CNC(=O)C(C)NC(=O)OCc1ccccc1 (stereo not drawn) | 98.7* | 0.8 | -11.4 | 8.7 | -5.2 | -1.9 | 33.7 | 3.7 | -2.1
COc1ccccc1-c1noc(CCCC(=O)NC2CCCC2)n1 | 23.9 | 1.9 | -23.4 | 10.6 | 5.8 | -8.4 | nt | nt | nt
N#C/C(=C/c1ccc(Sc2nc3ccccc3[nH]2)o1)c1cccc(F)c1 | -3.8 | 1.5 | 22.9 | -4.7 | -3.9 | -3.1 | nt | nt | nt
C=CCSc1nnc(NC(=O)c2cccc(S(=O)(=O)N(C)c3ccccc3)c2)s1 | 74.4* | 0.4 | -5.2 | 8.7 | -3.4 | 0.4 | 12.2 | 16.8 | -8.8
CCCc1cc(=O)oc2cc(C)cc(OCC(=O)O)c12 | 99.6* | -2.0 | -8.2 | -12.4 | 8.4 | 0.8 | 5.1 | -4.8 | -9.4
C[C@H](CO)N1C[C@H](C)[C@@H](CN(C)S(=O)(=O)c2ccc(Cl)cc2)Oc2ccc(NS(=O)(=O)c3ccccc3)cc2CC1=O | 58.1* | nt | 12.4 | -0.9 | -3.3 | 6.0 | 9.9 | -12.3 | -22.3
O=C(N[C@H](C(=O)N1CCC[C@H]1C(=O)NC1CCCC1)c1ccccc1)c1ccc(Cl)cc1Cl | nt | nt | nt | nt | nt | -7.7 | nt | nt | nt
O=C(C[C@@H]1C/C=C\C[C@H](NC(=O)OCC2c3ccccc3-c3ccccc32)C(=O)O[C@H](c2ccccc2)CNC1=O)NCCO | 54.1 | nt | -18.9 | 1.3 | -11.1 | 6.0 | 59.2* | 33.6* | -70.9
CCCCC(=O)Nc1ncc([N+](=O)[O-])s1 | -4.2 | -1.0 | -8.9 | 11.3 | -15.7 | -2.9 | nt | nt | nt
Cc1ccccc1CNC(=O)CCNS(=O)(=O)c1ccc(OC(F)(F)F)cc1 | 94.5* | 1.0 | 11.9 | -0.6 | 8.4 | -7.2 | 11.7 | 22.8 | -25.9
O=C(N[C@H]1C/C=C\C[C@@H](CC(=O)N(CCO)Cc2ccccc2)C(=O)NC[C@H](c2ccccc2)OC1=O)OCC1c2ccccc2-c2ccccc21 | 58.5* | nt | 5.0 | 11.0 | 1.4 | 4.8 | 58.5* | 15.6 | 34.0*
CCN(CC)S(=O)(=O)c1cc(OC)ccc1N=Nc1ccc(O)c2ncccc12 | 23.1 | nt | -42.5 | 16.1 | 8.0 | -5.7 | nt | nt | nt
OCCC1CN(Cc2ccccc2O)CCN1CCCc1ccccc1 (stereo not drawn) | 54.0 | 2.1 | 25.4 | 0.5 | 4.6 | -11.5 | 30.0 | -0.6 | -42.9
Cc1sc(NC(=O)CSc2nnc(C(C)C)n2C)c(C#N)c1C | 56.2* | 0.1 | -9.2 | -6.1 | 2.0 | -2.7 | 25.5 | 0.5 | -4.0
CCCCNC(=S)Nc1ccc(-c2nc3ccc(C)cc3s2)cc1 | -81.0 | 2.5 | -125.7 | -117.0 | -212.3 | -1.8 | nt | nt | nt
Cc1cc(Br)cn2c(Cc3ccccc3C(F)(F)F)c(-c3ccc(F)cc3)nc12 | nt | nt | nt | nt | nt | -5.7 | nt | nt | nt
CC(C)c1nc2sc(C(=O)O)c(N)c2c2c1CCCC2 | 6.1 | -0.9 | -23.8 | -9.1 | 2.8 | 0.4 | nt | nt | nt
O=C(N[C@H](Cc1ccccc1)C(=O)N(CCC1=CCCCC1)CC1CC1)[C@H]1O[C@@H](n2ccc(=O)[nH]c2=O)[C@H](O)[C@@H]1O | nt | nt | nt | nt | nt | -6.5 | nt | nt | nt
O=C(O)c1cc(N/N=C/c2ccc3c(c2)OCO3)ccc1Cl | -98.0 | 4.2 | -148.9 | -45.3 | -204.5 | -1.6 | nt | nt | nt
CCOC(=O)c1sc(=S)n(-c2ccccc2Cl)c1SC | 50.7 | -2.5 | 6.2 | -1.3 | 3.8 | -5.2 | 9.0 | -5.2 | -12.1
SMILES | Gli-Sufu block | NR2E3 ag-1 | NR2E3 ag-2 | Jurkat NFkB inh | 697 NFkB inh | GalR3 antag | Gli antag conf | SufuKO cytotox | Wnt3a cs
O=C1NC[C@H](c2ccccc2)OC(=O)[C@H](Cc2ccc(F)cc2)C/C=C\C[C@@H]1CC(=O)N(CCO)Cc1ccccc1 | 0.6 | nt | -0.1 | -5.5 | 2.9 | -5.5 | nt | nt | nt
COc1ccc(CCCNC(=O)C2Cc3c(-c4ccccc4)ccnc3O2)cc1 (stereo not drawn) | nt | nt | 18.6 | nt | nt | -5.0 | nt | nt | nt
CC1CCN(C(=O)c2[nH]cnc2C(=O)N(C)CCO)CC1 | nt | nt | nt | nt | nt | -1.1 | nt | nt | nt
CC(NC(=O)c1cccc(S(=O)(=O)N2CCN(C)CC2)c1)C1CC2CCC1C2 (stereo not drawn) | 57.7* | -1.0 | 0.8 | 3.9 | 16.9 | 1.7 | 15.7 | 12.2 | -30.7
CCOC(=O)C1CCN(C(=O)CSc2cc(=O)n(CC)c3ccccc23)CC1 | 12.7 | -6.7 | -5.6 | -12.8 | 15.8 | -7.4 | nt | nt | nt
Cc1cc(C)nc(N/N=C2/CCCC/C2=C\c2ccccc2)n1 | 74.1* | 5.5 | -1.8 | -8.7 | -43.8 | 0.1 | 30.2 | 2.7 | -4.1
C=CCN1[C@@H](CC(C)C)COc2cccc(NCCCN3CCOCC3)c2S1(=O)=O | nt | nt | nt | nt | nt | -4.1 | nt | nt | nt
CCOC(=O)c1c(NC(=O)c2ccccc2N(C)S(=O)(=O)c2ccccc2)sc2c1CCCC2 | 52.0 | 2.2 | -48.9 | 26.4 | -4.4 | -0.1 | 13.8 | 14.8 | -35.1
CCC(CO)Oc1cc(NCc2ccc(C(C)(C)C)cc2)c2ncn(C(C)C)c2c1 (stereo not drawn) | 57.9* | nt | -0.3 | 9.9 | -13.1 | -5.3 | 47.9* | 17.8 | 30.3*
N#C/C(=C\c1ccc([N+](=O)[O-])cc1)c1ccccn1 | -33.8 | -1.6 | -154.9 | -96.3 | -63.4 | -4.5 | nt | nt | nt
O=C(O)CC1SC(=Nc2ccccc2)N(c2ccccc2)C1=O (stereo not drawn) | 3.5 | 2.7 | -22.8 | 13.3 | 15.3 | 3.8 | nt | nt | nt
COc1ccc(-n2nnc3c(SCC(=O)NCc4ccco4)ncnc32)cc1 | 97.8* | 1.5 | -15.7 | 7.2 | 13.2 | 1.6 | 20.7 | 6.0 | 11.8

Screens (PubChem)
